RanGTP-Impb inh: inhibitors of RanGTP-importin-beta interaction, primary screen, biochemical, FRET, CFP-Ran, YFP-importin-beta, homogeneous. 1.1% of 300,000 active. cell-free CFP-Ran/YFP-importin-beta FRET ratio. inhibition, % (no concentration beside the values). AID 2216;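 active means more than half of the replicate wells show a fall in the fluorescence ratio signal beyond about 16%, limit read from the data, passing the limit was not always enough; inconclusive means exactly half of the replicate wells pass the set limit; inactive means fewer than half of replicates pass the limit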;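 further: 0% = DMSO wells and 100% = Ran loaded with GDP instead of GTP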
MEX-5 binding: C. elegans MEX-5 TCR-2 RNA binding activity | Q9XUB2 | MEX-5/FITC-TCR2 RNA binding, fluorescence polarization; stronger effect = lower value | activity score (negative = inhibition of binding), % at 10 µM | 0.38% of 300,000 active;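 active means inhibition past about -25% in most replicates, and total fluorescence under double the plate's negative control median, limit read from the data; inconclusive means replicates evenly split on the limit, or fluorescence at least double controls; inactive means too little inhibition in most replicates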;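 further: 0% = DMSO and -100% = 5 µM competing unlabeled TCR2 RNA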
proKLK7 act: proKLK7 (human) activation, primary screen | purified proKLK7, EDANS-DABCYL substrate fluorescence; 100% is mature enzyme control, 0% vehicle | activation, % at 7 µM | 0.9% of 370,000 active;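 active means activation above the mean of all tested compounds plus 3 SD, computed per campaign excluding outliers beyond control limits, cut at about 13% in these data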
Target sequence (P49862 whole entry, looked up): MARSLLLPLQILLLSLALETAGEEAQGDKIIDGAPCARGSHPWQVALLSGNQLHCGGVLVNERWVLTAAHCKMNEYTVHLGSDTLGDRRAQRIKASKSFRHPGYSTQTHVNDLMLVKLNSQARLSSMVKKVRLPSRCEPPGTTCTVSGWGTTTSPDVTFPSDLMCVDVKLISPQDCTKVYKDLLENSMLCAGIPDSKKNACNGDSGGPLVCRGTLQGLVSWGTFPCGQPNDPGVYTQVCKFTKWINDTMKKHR
Runt-CBFb FRET: blocks binding of human RUNX1 Runt domain to CBFb; inhibition, % at 20 µM; Q01196+Q13951; Cerulean-Runt/Venus-CBFb FRET ratio 530/480, 1 h; 0.46% of 220,000 active; AID 1496;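 active means inhibition over about 50% at 20 µM in the single-dose screen, limit read from the data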;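 further: 0% = DMSO wells and 100% = excess unlabeled CBFb competitor control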
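Assay system: Cerulean-Runt domain fusion protein, energy donor; Signal: fluorescence energy transfer, 422 nm excitation, 530/480 nm emission; Timing: 1 h compound exposure, room temperature; Control set: unlabeled CBFb; Medium: Tris buffer pH 7.5 with salts and BSA; Compound: single test concentration of 20 µM, 1% DMSO final; Probe or stimulus: Venus-CBFb 100 nM.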
Runt-SMMHC FRET: Runt domain-CBFb-SMMHC interaction inhibition; Q01196+Q13951; AID 1434; inhibition, % at 20 µM; 0.74% of 220,000 active; Cerulean-Runt/Venus-CBFb-SMMHC FRET ratio 530/480, 1 h;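 active means mean inhibition across duplicate retests at 20 µM reaching about 50%, limit read from the data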;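 further: 0% = DMSO wells and 100% = wells with excess untagged CBFb-SMMHC; inhibitors lower the FRET ratio by blocking Runt binding to CBFb-SMMHC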
KLK7 act conf: proKLK7 activation, confirmation; shares compounds with proKLK7 act; purified proKLK7, EDANS-DABCYL substrate fluorescence; scaled: vehicle 0, mature enzyme 100; activation, % at 7 µM; 68% of 3,200 active;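 active means activation, as change over the incubation, above the mean of all tested compounds plus 3 SD, cut at about 13% in these data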
EDANS interfere: fluorescence interference counter-screen for KLK7 activators; shares compounds with proKLK7 act; EDANS-DABCYL substrate fluorescence interference, no enzyme, 4 h; solvent 0%, active enzyme control 100%; activation, % at 7 µM; 80% of 3,200 active;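 active means activation above the all-compound mean plus 3 SD, ignoring values outside control-based bounds, cut at about 4.8% in these data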;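 further: value is the 4 h activation minus the activation read at time zero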
EDANS interf: EDANS fluorescence interference in dose response, no enzyme | shares compounds with proKLK7 act | 20% of 250 active | EC50, µM | AID 720493 | EDANS-DABCYL peptide fluorescence interference;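 active means compounds that raise the fluorescence signal in this interference counterscreen, with EC50 at or below 10 µM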;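 further: intact quenched peptide substrate alone read at 355 nm excitation and 520 nm emission; signal is fluorescence gain from T0 to T4 after four hours at room temperature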
The depositor's hits bear a star; ? = inconclusive; . = no result shown. The list is not random: actives were taken first. Their share in the collection is about 2.1%.

SMILES	RanGTP-Impb inh	MEX-5 binding	proKLK7 act	Runt-CBFb FRET	Runt-SMMHC FRET	KLK7 act conf	EDANS interfere	others
COCCCn1c(C(=O)NCCN2CCOCC2)cc2c(=O)n3ccccc3nc21	6	-1	83*	.	.	72*	75*
COc1ccc(-c2cc(C(=O)OCC(=O)N3CCOCC3)c3ccccc3n2)cc1	.	.	59*	.	.	144*	141*
Cn1c(C(=O)NCCN2CCOCC2)cc2c(=O)n3ccccc3nc21	8	0	60*	.	.	67*	74*
Cc1ccc(-n2c(SCC(N)=O)nnc2-c2ccc(S(=O)(=O)N3CCCCC3)cc2)c(C)c1	-3	0	1	-6	-4	.	.
COc1ccccc1OC(=O)CCc1nc2ccccc2s1	0	2	-1	6	4	.	.
O=C1NC(c2ccccc2Cl)Nc2ccccc21 (centres undefined)	-3	1	19*	-2	5	47*	50*
CC(C)(C)c1ccc(S(=O)(=O)NC(=O)C2(C)CCN2C(=O)Cc2cccc3ccccc23)cc1 (centres undefined)	.	.	0	.	.	.	.
CCOC(=O)CC(=O)CSc1nc(N)c(C#N)c(-c2ccc(F)cc2)c1C#N	?	-2	14*	14	6	13*	13*
O=c1[nH]c(NCCCO)nc2c1C1(CCCC1)Cc1ccccc1-2	10	-1	13*	0	0	-43	-53
CCN1CC(CN(C)Cc2cn(-c3cccc(C)c3)nc2-c2cccc(F)c2)CC1=O (centres undefined)	6	-4	17*	-6	-3	1	0
CCOc1ccc(OCC)c(NC(=O)C2CCCN(C(=O)c3ccc(Cl)cc3)C2)c1 (centres undefined)	.	.	0	.	.	.	.
Cc1oc(-c2ccccc2F)nc1CS(=O)CC(=O)NC1CC1 (centres undefined)	0	1	0	.	.	.	.
COCCN1C(=O)CSCC1(C)C(=O)NCc1ccccc1 (centres undefined)	.	.	0	.	.	.	.
Cc1ccc2nc(-c3ccc(NC(=O)CSc4nnc(-c5cccc(Cl)c5)n4Cc4ccco4)cc3)sc2c1	.	.	70*	.	.	-21	-30
Cc1ccc(C(=O)/C=C/Nc2ccc(S(=O)(=O)Nc3cc(C)nc(C)n3)cc2)cc1	-4	-1	30*	.	.	148*	119*
CN(CC(=O)Nc1c(Cl)cccc1Cl)C(=O)CNC(=O)c1ccco1	.	.	0	.	.	.	.
CCn1nc(C)cc1-c1nnc(Sc2ncc([N+](=O)[O-])s2)n1C	-3	0	1	.	.	.	.
COc1cc(C(=O)NCCNc2nc3c(C)cccc3cc2C#N)cc(OC)c1OC	.	.	2	.	.	.	.
Cc1cc(-c2ccccc2)[nH]c(=O)c1C#N	2	3	-14	-1	0	.	.
CC1CCN(C(=O)c2cc3c(=O)n4ccccc4nc3s2)CC1	1	1	23*	.	.	23*	26*
CCc1c(C)sc(NC(=O)c2ccco2)c1C#N	3	-2	0	.	.	.	.
O=C(O)c1cc(-c2cccc(Cl)c2)nc2nc(N3CCCCC3)sc12	-1	-2	26*	4	6	31*	31*
c1ccc2c(c1)NC1(CCCCCC1)n1c-2nc2ccccc21	4	-2	52*	2	0	3	3
CC(=O)Nc1ccc(S(=O)(=O)N(C)CC(=O)OC(C)C(=O)N(C)C2CCCCC2)cc1 (centres undefined)	?	1	0	.	.	.	.
O=C(c1ccco1)N1CCN(Cc2cc(=O)oc3cc(O)ccc23)CC1	.	.	90*	.	.	57*	68*
COc1cc2[nH]c3c(N4CCC(C(N)=O)CC4)ncnc3c2cc1OC	5	2	.	-1	2	.	.

Screens deposited in PubChem by several laboratories.
